We go through 22 compounds from ChEMBL document CHEMBL3992519 (J Med Chem, 2017).

In series [1] the target is Delta-type opioid receptor (Homo sapiens, UniProt P41143). Put plainly: Displacement of [3H]DPDPE from human delta opioid receptor expressed in CHO cell membranes by micro-beta scintillation counting method. On the technique in general: Loss of bound radioactivity is the signal in a displacement assay; it reports binding, not function.
In series [2] the target is Kappa-type opioid receptor (Homo sapiens, UniProt P41145). Put plainly: Displacement of [3H]U69,593 from human kappa opioid receptor expressed in CHO cell membranes by micro-beta scintillation counting method.
Kappa-type opioid receptor, sequence (P41145 whole entry): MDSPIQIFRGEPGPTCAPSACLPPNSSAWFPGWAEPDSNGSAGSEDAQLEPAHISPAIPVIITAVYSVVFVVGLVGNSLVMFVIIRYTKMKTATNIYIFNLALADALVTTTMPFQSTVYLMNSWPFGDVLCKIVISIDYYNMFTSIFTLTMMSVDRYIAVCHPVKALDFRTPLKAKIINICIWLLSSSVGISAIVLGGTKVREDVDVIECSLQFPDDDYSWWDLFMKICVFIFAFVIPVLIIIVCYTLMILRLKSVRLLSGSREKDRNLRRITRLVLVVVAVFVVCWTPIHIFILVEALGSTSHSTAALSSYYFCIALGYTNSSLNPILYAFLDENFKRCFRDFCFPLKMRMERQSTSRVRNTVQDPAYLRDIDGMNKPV
Series [3] addresses Mu-type opioid receptor (Homo sapiens, UniProt P35372). Put plainly: Displacement of [3H]DAMGO from human mu opioid receptor expressed in CHO cell membranes by micro-beta scintillation counting method.
Series [4] concerns the target T1, Orexin/Hypocretin receptor type 1 (Homo sapiens, UniProt O43613).
T1 sequence (O43613 whole entry): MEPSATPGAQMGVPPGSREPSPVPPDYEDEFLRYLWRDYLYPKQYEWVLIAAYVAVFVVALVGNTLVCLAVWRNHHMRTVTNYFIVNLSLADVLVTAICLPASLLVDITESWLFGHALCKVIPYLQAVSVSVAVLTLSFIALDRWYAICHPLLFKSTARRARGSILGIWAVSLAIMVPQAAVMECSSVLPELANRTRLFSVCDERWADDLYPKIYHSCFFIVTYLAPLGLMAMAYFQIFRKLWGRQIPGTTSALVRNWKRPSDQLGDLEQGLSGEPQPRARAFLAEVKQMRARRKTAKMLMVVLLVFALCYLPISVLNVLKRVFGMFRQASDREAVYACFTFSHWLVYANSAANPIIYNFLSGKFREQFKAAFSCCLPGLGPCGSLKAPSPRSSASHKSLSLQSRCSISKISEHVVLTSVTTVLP
Put plainly: Antagonist activity at human OX1R expressed in CHOK1 cells assessed as inhibition of orexin A-induced intracellular calcium level preincubated for 15 mins followed by orexin A addition by Fura-2-AM dye based fluorescence assay. (A change in cytosolic calcium serves as a functional read-out for many receptors and channels.)

Series [5] addresses T2, Orexin receptor type 2 (Homo sapiens, UniProt O43614).
T2 sequence (O43614 whole entry): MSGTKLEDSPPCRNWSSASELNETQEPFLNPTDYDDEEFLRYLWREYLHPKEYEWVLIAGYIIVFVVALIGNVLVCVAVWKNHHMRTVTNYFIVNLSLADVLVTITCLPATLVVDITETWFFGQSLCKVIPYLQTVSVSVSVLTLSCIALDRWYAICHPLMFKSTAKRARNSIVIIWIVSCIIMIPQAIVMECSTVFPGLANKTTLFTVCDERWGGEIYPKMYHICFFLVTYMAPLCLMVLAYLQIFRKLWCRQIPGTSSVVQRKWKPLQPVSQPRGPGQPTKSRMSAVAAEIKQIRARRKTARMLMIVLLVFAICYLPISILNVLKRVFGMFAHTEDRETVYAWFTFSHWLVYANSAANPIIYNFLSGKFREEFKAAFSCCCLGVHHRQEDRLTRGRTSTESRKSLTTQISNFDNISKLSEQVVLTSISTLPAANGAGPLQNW
Put plainly: Antagonist activity at human OX2R expressed in CHOK1 cells assessed as inhibition of orexin A-induced intracellular calcium level preincubated for 15 mins followed by orexin A addition by Fura-2-AM dye based fluorescence assay. In kind it is cell-based. The following applies: for inhibition (INH): human. A digest of the protocol:
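CHO cells expressing human OX1R or OX2R; calcium transient assay. IC50 came from concentration-response curves in at least three independent assays, each run in triplicate. Ki was derived by the Cheng-Prusoff equation and reported as mean ± SEM. […] Some compounds were tested as HCl, MeSO3H or 2H2SO4 salts.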

The nature of series [6]: Selectivity index, ratio of IC50 for human OX2R expressed in CHOK1 cells to IC50 for human OX1R expressed in CHOK1 cells.
Series [7] in a line: Solubility of the compound in saline. In kind it is physicochemical. The following applies: buffer.
A short description of series [8]: Solubility of the compound in water. In kind it is physicochemical. The following applies: buffer.

Delta-type opioid receptor, sequence (P41143 whole entry): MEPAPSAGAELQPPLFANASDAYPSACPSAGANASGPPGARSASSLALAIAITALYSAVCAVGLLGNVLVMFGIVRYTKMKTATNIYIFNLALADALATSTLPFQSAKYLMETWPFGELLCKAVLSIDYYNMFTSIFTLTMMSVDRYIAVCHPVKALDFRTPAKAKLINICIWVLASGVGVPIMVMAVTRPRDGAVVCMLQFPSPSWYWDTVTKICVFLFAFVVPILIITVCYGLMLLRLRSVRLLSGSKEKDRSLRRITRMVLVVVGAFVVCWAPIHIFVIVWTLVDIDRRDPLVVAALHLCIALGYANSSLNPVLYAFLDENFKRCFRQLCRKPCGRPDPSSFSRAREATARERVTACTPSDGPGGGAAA
Mu-type opioid receptor, sequence (P35372 whole entry): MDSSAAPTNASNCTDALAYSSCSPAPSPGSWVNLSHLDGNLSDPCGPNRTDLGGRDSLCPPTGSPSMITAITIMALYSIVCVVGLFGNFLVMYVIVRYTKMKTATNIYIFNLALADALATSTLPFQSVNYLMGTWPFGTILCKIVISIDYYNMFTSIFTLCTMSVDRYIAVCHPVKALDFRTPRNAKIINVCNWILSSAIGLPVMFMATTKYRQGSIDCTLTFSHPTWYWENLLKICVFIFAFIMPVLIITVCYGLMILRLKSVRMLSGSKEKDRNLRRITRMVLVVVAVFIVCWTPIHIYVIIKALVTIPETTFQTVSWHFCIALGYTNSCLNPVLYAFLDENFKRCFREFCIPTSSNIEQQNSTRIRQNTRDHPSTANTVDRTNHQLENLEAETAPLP

For orientation: Ki means a measure of affinity in units of concentration, obtained from inhibition or displacement. In the case of `CN(C)c1ccc(S(=O)(=O)N2CC[C@]34c5c6ccc(O)c5O[C@H]3[C@H](N(C)C(=O)/C=C/c3ccoc3)CC[C@@]4(O)[C@H]2C6)cc1`, the results for the Ki in series [1], in series [2] and in series [3] were more than 1000 nM, 200 nM and 971 nM, respectively.

On to `CN(C(=O)/C=C/c1ccoc1)[C@@H]1CC[C@@]2(O)[C@H]3Cc4cccc5c4[C@@]2(CCN3CC2CC2)[C@H]1O5`, for which the Ki in series [4] is 1240 nM. The “inhibition (INH)” value in series [5] is listed as “Not Active”.

`COc1ccc2c3c1O[C@H]1[C@H](N(C)C(=O)/C=C/c4ccoc4)CC[C@@]4(O)[C@@H](C2)N(C(=O)c2ccc(C)cc2)CC[C@]314`: in series [6], the “Ratio IC50” value is recorded as less than 88.4. The Ki was determined as 14 nM in series [4] and 725 nM in series [5] (read-out: Ki). The solubility entry in series [7] and in series [8] was “Insoluble” in each case.

Regarding `COc1ccc2c3c1O[C@H]1[C@H](N(C)C(=O)/C=C/c4ccoc4)CC[C@@]4(O)[C@@H](C2)N(CC2CC2)CC[C@]314`, the Ki in series [4] came to 22.5 nM. Besides, the “inhibition (INH)” value in series [5] is recorded as “Not Active”.

Consider `COc1ccc2c3c1O[C@H]1[C@H](N(C)C(=O)/C=C/c4ccoc4)CC[C@@]4(O)[C@@H](C2)N(S(=O)(=O)c2ccc(N(C)C)cc2)CC[C@]314.Cl`, for which, in series [6], the “Ratio IC50” value was less than 88.4. The Ki in series [4] was 12.9 nM; in series [1], more than 1000 nM; in series [2], more than 1000 nM; in series [3], more than 1000 nM. In addition, the solubility entry in series [7] and in series [8] was “Insoluble” each time.

Turning to `COc1ccc2c3c1O[C@H]1[C@H](N(C)C(=O)/C=C/c4ccoc4)CC[C@@]4(O)[C@@H](C2)N(C(=O)/C=C/c2ccccc2)CC[C@]314`, the “Ratio IC50” value in series [6] is recorded as less than 88.4. For the same compound, the Ki in series [4] was 14 nM; in series [1], more than 1000 nM; in series [2], more than 1000 nM; in series [3] it was more than 1000 nM. The solubility entry in series [7] and in series [8] was “Insoluble” in each case.

`COc1ccc2c3c1O[C@H]1[C@H](N(C)C(=O)/C=C/c4ccoc4)CC[C@@]4(O)[C@@H](C2)N(S(=O)(=O)c2ccccc2)CC[C@]314`: the “Ratio IC50” value in series [6] is less than 88.4. The Ki is 8.14 nM in series [4], more than 1000 nM in series [1], more than 1000 nM in series [2] and more than 1000 nM in series [3]. Also, the solubility result in series [7] and in series [8] was “Insoluble” each time.

On to `COc1ccc2c3c1O[C@H]1[C@H](N(C)C(=O)/C=C/c4ccccn4)CC[C@@]4(O)[C@@H](C2)N(S(=O)(=O)c2ccccc2N(C)C)CC[C@]314.O=S(=O)(O)O.O=S(=O)(O)O`, for which the Ki in series [1], in series [2] and in series [3] was more than 1000 nM each time.

For `COc1ccc2c3c1O[C@H]1[C@H](N(C)C(=O)/C=C/c4ccoc4)CC[C@@]4(O)[C@@H](C2)N(C(C)=O)CC[C@]314`, the “Ratio IC50” value in series [6] is reported as less than 88.4. In series [4], the Ki amounted to 541 nM. For the same compound, the solubility entry in series [7] and in series [8] was “Insoluble” in each case.

As for `COc1ccc2c3c1O[C@H]1[C@H](N(C)C(=O)/C=C/c4ccoc4)CC[C@@]4(O)[C@@H](C2)N(S(=O)(=O)c2ccccc2C#N)CC[C@]314`, the “Ratio IC50” value in series [6] was less than 88.4. The Ki in series [4] is 1.96 nM. Moreover, the solubility entry in series [7] and in series [8] was “Insoluble” throughout.

With `COc1ccc2c3c1O[C@H]1[C@H](N(C)C(=O)/C=C/c4ccoc4)CC[C@@]4(O)[C@@H](C2)N(S(=O)(=O)c2ccccc2Br)CC[C@]314`, the “Ratio IC50” value in series [6] is given as less than 88.4. Further, the Ki in series [4] stood at 2.1 nM. Besides, the solubility entry in series [7] and in series [8] was “Insoluble” in each case.

For the compound `COc1ccc2c3c1O[C@H]1[C@H](N(C)C(=O)/C=C/c4ccoc4)CC[C@@]4(O)[C@@H](C2)N(S(=O)(=O)c2ccccc2C)CC[C@]314`, the “Ratio IC50” value in series [6] is reported as less than 88.4. Also, the Ki in series [4] was determined as 1.7 nM. For the same compound, the solubility result in series [7] and in series [8] was “Insoluble” each time.

For the compound `COc1ccc2c3c1O[C@H]1[C@H](N(C)C(=O)/C=C/c4ccoc4)CC[C@@]4(O)[C@@H](C2)N(S(=O)(=O)c2cccc(F)c2)CC[C@]314`, the “Ratio IC50” value in series [6] is less than 88.4. For the same compound, the Ki in series [4] turned out to be 7.6 nM. Besides, the solubility result in series [7] and in series [8] was “Insoluble” each time.

For `COc1ccc2c3c1O[C@H]1[C@H](N(C)C(=O)/C=C/c4ccoc4)CC[C@@]4(O)[C@@H](C2)N(C(=O)C2CC2)CC[C@]314`, the “Ratio IC50” value in series [6] is less than 88.4. In addition, the Ki in series [4] was 12 nM; in series [1] it was more than 1000 nM; in series [2], more than 1000 nM; in series [3], more than 1000 nM. Besides, the solubility result in series [7] and in series [8] was “Insoluble” in each case.

For the compound `COc1ccc2c3c1O[C@H]1[C@H](N(C)C(=O)/C=C/c4ccoc4)CC[C@@]4(O)[C@@H](C2)N(S(=O)(=O)c2cccc(Cl)c2)CC[C@]314`, the “Ratio IC50” value in series [6] is given as less than 88.4. Also, the Ki in series [4] was 3.47 nM. In addition, the solubility result in series [7] and in series [8] was “Insoluble” in each case.

Regarding `CN(C(=O)/C=C/c1ccccc1)[C@@H]1CC[C@@]2(O)[C@H]3Cc4ccc(O)c5c4[C@@]2(CCN3CC2CC2)[C@H]1O5.Cl`, in series [6], the “Ratio IC50” value is on record as less than 88.4. The Ki in series [4] came out at 389 nM. Further, the solubility entry in series [7] and in series [8] was “Insoluble” throughout.

Consider `COc1ccc2c3c1O[C@H]1[C@H](N(C)C(=O)/C=C/c4ccoc4)CC[C@@]4(O)[C@@H](C2)N(C(=O)OC(C)(C)C)CC[C@]314`, for which the “Ratio IC50” value in series [6] is less than 88.4. Also, the Ki in series [4] was 4.15 nM; in series [1] it was more than 1000 nM; in series [2], 184 nM; in series [3], more than 1000 nM. The solubility entry in series [7] and in series [8] was “Insoluble” each time.

On to `COc1ccc2c3c1O[C@H]1[C@H](N(C)C(=O)/C=C/c4ccoc4)CC[C@@]4(O)[C@@H](C2)N(S(=O)(=O)c2ccc(F)cc2)CC[C@]314`, for which the “Ratio IC50” value in series [6] is on record as less than 88.4. Moreover, in series [4], the Ki came out at 4.05 nM. Besides, the solubility result in series [7] and in series [8] was “Insoluble” each time.

On to `CCCCS(=O)(=O)N1CC[C@]23c4c5ccc(OC)c4O[C@H]2[C@H](N(C)C(=O)/C=C/c2ccoc2)CC[C@@]3(O)[C@H]1C5`, for which the “Ratio IC50” value in series [6] is less than 88.4. In addition, in series [4], the Ki turned out to be 5.94 nM. Also, the solubility result in series [7] and in series [8] was “Insoluble” throughout.

For the compound `COc1ccc2c3c1O[C@H]1[C@H](N(C)C(=O)/C=C/c4ccoc4)CC[C@@]4(O)[C@@H](C2)N(S(=O)(=O)c2c(C)cc(C)cc2C)CC[C@]314`, the “Ratio IC50” value in series [6] is less than 88.4. In series [4], the Ki was 4.16 nM. In addition, the solubility result in series [7] and in series [8] was “Insoluble” throughout.

As to `COc1ccc2c3c1O[C@H]1[C@H](N(C)C(=O)/C=C/c4ccoc4)CC[C@@]4(O)[C@@H](C2)N(S(=O)(=O)c2ccc(C(F)(F)F)cc2)CC[C@]314`, the “Ratio IC50” value in series [6] is reported as less than 88.4. Moreover, in series [4], the Ki stood at 12.6 nM. Moreover, the solubility entry in series [7] and in series [8] was “Insoluble” throughout.

As to `COc1ccc2c3c1O[C@H]1[C@H](N(C)C(=O)/C=C/c4ccoc4)CC[C@@]4(O)[C@@H](C2)N(S(=O)(=O)c2ccccc2N(C)C)CC[C@]314.Cl`, the “Ratio IC50” value in series [6] is given as less than 88.4. Further, the Ki in series [4] amounted to 1.92 nM. Further, the solubility entry in series [7] and in series [8] was “Insoluble” in each case.
